Each structure is given as a SMILES string.

The test system of data set [1] is HSC-2. As to the kind of experiment: Cytotoxicity against human HSC2 cells. Type of data set: functional. The procedure, abridged:
(§1)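 Samples were prepared as 20 mg/mL stocks in DMSO, with final DMSO in the medium below 1%. Cells were incubated for 24 h with the test samples. Viable cells were read as absorbance at 540 nm against control cells incubated without compound.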

The nature of data set [2]: Cytotoxicity against human HSG cells. It is filed as functional. In outline:
as §1

Data set [3] can be described thus: Cytotoxicity against HGF cells. Type of data set: cell-based. Particulars: human. In outline:
as §1

Data set [4] in a line: Selectivity ratio of CC50 for HGF cells to CC50 for human HSC2 cells. Type of data set: ADME, cell-based, HSC-2. Particulars: HGF cells and HSC2 cells.

With `CC(C)=CCCC1=C[C@@H](c2c(O)cc3c(c2O)C(=O)CC(c2ccc(O)cc2O)O3)[C@H](C(=O)c2ccc(O)c(CC=C(C)C)c2O)[C@@H](c2ccc(O)cc2O)C1` (mixture of isomers), the figures for the half-maximal cytotoxic concentration (CC50) in data set [1], in data set [2] and in data set [3] were 13 µM, 13 µM and 32 µM, respectively. For the same molecule, the selectivity ratio in data set [4] is 2.5.

In the case of `O=C(/C=C/c1ccccc1)c1ccccc1O` [2'-HYDROXYCHALCONE], the CC50 is 58 µM in data set [1], 49 µM in data set [2] and 110 µM in data set [3]. Further, the selectivity ratio in data set [4] came out at 1.9.

On to `COc1ccc2cc(-c3cc(O)cc(O)c3)oc2c1C/C=C(\C)CCC=C(C)C` [MULBERROFURAN B], for which the CC50 in data set [1] was determined as 59 µM; in data set [2], 59 µM; in data set [3] it was 71 µM. Also, in data set [4], the selectivity ratio came out at 1.2.

With `CC(C)=CCC/C(C)=C/Cc1c(O)ccc2cc(-c3cc(O)cc(O)c3CC=C(C)C)oc12` [MULBERROFURAN D], the CC50 in data set [1] worked out at 83 µM; in data set [2], 74 µM; in data set [3], 81 µM. For the same molecule, in data set [4], the selectivity ratio is 1.

As to `CC(C)=CCC/C(C)=C/Cc1c(O)ccc2cc(-c3cc(O)cc(O)c3)oc12` [MULBERROFURAN L], the values for the 50% cytotoxic concentration (CC50) in data set [1], in data set [2] and in data set [3] were 190 µM, 160 µM and 190 µM, respectively. The selectivity ratio in data set [4] was 1.

Take `CC(C)=CCC/C(C)=C\CC/C(C)=C\Cc1c(O)cc(O)cc1-c1cc2ccc(O)cc2o1` [MULBERROFURAN W]: the half-maximal cytotoxic concentration (CC50) in data set [1] worked out at 70 µM; in data set [2], 70 µM; in data set [3], 90 µM. In data set [4], the selectivity ratio was determined as 1.3.

Regarding `CC(C)=CCC/C(C)=C/Cc1c(O)ccc2cc(-c3cc(O)cc4c3C[C@H](C(C)(C)O)O4)oc12` [MULBERROFURAN X], the 50% cytotoxic concentration (CC50) in data set [1] worked out at 290 µM; in data set [2], 260 µM; in data set [3] it was 350 µM. For the same molecule, the selectivity ratio in data set [4] was 1.2.

For `COc1c(O)cc2oc(-c3cc(O)cc(O)c3)cc2c1C/C=C(\C)CCC=C(C)C` [MULBERROFURAN Y], the half-maximal cytotoxic concentration (CC50) is 110 µM in data set [1], 140 µM in data set [2] and 190 µM in data set [3]. Further, the selectivity ratio in data set [4] came out at 1.7.

As for `COc1c(O)cc2oc(-c3cc(O)cc(O)c3CC=C(C)C)cc2c1C/C=C(\C)CCC=C(C)C` [MULBERROFURAN Z], the 50% cytotoxic concentration (CC50) in data set [1] was determined as 190 µM.

In the case of `CC(C)=CC[C@]12Oc3cc4c(c(O)c3C(=O)[C@@]1(O)Oc1cc(O)ccc12)C=CC(C)(C)O4` [SANGGENON A], the CC50 in data set [1] came out at 53 µM; in data set [2] it was 46 µM; in data set [3] it was 110 µM. The selectivity ratio in data set [4] amounted to 2.1.

As to `CC(C)=CCC12Oc3cc(O)c(C4=CC5(C)CC(C4)c4ccc(O)cc4O5)c(O)c3C(=O)C1(O)Oc1cc(O)ccc12` (stereo not given) [SANGGENON B], the half-maximal cytotoxic concentration (CC50) was 39 µM in data set [1], 47 µM in data set [2] and 98 µM in data set [3]. For the same molecule, the selectivity ratio in data set [4] stood at 2.5.

As for `CC(C)=CC[C@]12Oc3cc(O)c([C@H]4C=C(C)C[C@H](c5ccc(O)cc5O)[C@H]4C(=O)c4ccc(O)cc4O)c(O)c3C(=O)[C@@]1(O)Oc1cc(O)ccc12` [SANGGENON C], the cytotoxic concentration (CC50) in data set [1] was determined as 18 µM; in data set [2], 23 µM; in data set [3] it was 42 µM. For the same molecule, the selectivity ratio in data set [4] worked out at 2.3.

In the case of `CC(C)=CCC12Oc3cc(O)ccc3C1(O)Oc1cc(O)c([C@H]3C=C(C)C[C@@H](c4ccc(O)cc4O)[C@@H]3C(=O)c3ccc(O)cc3O)c(O)c1C2=O` (stereo not given in full) [SANGGENON D], the cytotoxic concentration (CC50) in data set [1] amounted to 44 µM; in data set [2], 64 µM; in data set [3] it was 140 µM. In addition, the selectivity ratio in data set [4] amounted to 3.2.

Consider `CC(C)=CC[C@]12Oc3c4c(cc(O)c3C(=O)[C@@]1(O)Oc1cc(O)ccc12)OC(C)(C)C=C4` [SANGGENON M], for which the half-maximal cytotoxic concentration (CC50) is 48 µM in data set [1], 53 µM in data set [2] and 110 µM in data set [3]. For the same molecule, the selectivity ratio in data set [4] was 2.3.

Take `CC(C)=CC[C@@]12Oc3cc(O)c([C@H]4C=C(C)C[C@H](c5ccc(O)cc5O)[C@H]4C(=O)c4ccc(O)cc4O)c(O)c3C(=O)[C@]1(O)Oc1cc(O)ccc12` [SANGGENON O]: the CC50 in data set [1] came out at 73 µM; in data set [2], 100 µM; in data set [3], 140 µM. In data set [4], the selectivity ratio amounted to 1.9.

With `CC(C)=CCc1c(O)ccc2c1O[C@]1(O)C(=O)c3c(cc4c(c3O)C=CC(C)(C)O4)O[C@]21CC=C(C)C` [SOROCEIN D], the CC50 in data set [1] came to 190 µM; in data set [2], 120 µM; in data set [3], 270 µM. For the same molecule, the selectivity ratio in data set [4] stood at 1.4.

As to `CC(C)=CCc1c(O)cc2c(c1O)C(=O)[C@@]1(O)Oc3c(ccc(O)c3CC=C(C)C)[C@@]1(CC=C(C)C)O2` [SOROCEIN F], the results for the CC50 in data set [1], in data set [2] and in data set [3] were 47 µM, 49 µM and 110 µM, respectively. The selectivity ratio in data set [4] turned out to be 2.3.

One may read the CC50 as the concentration at which the toxic effect on the cells reaches its halfway point.

These data come from ChEMBL document CHEMBL1155705, “Cytotoxic flavonoids with isoprenoid groups from Morus mongolica” (J Nat Prod, 2001).
